# bCat KO growth – primary screen for growth suppressors in beta-catenin knockout HCT116 cells (colon tumor, human); HCT116 beta-catenin knockout viability, CellTiter-Glo, 60 h; stronger effect = lower value; viability, % at 10 µM; hit rate 1.5% among 140,000;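 active = viability at or under a set limit, the compound median less 4 SD, cut at about 6% in these data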;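 also: 0% = Hyamine 1622 control at 20 µM and 100% = untreated cell control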
# HCT116 PTEN-null – growth suppression of PTEN-null HCT116, primary screen, cell-based, CellTiter-Glo; HCT116 PTEN-null viability, 60 h; stronger effect = lower value; viability, % at 10 µM; hit rate 1.2% among 140,000; AID 827, 2007;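 active = viability at or below a set limit, 4 SD under the median of all tested compounds, cut at about 3.7% in these data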;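 also: PTEN knockout HCT116 line with beta catenin targeted HCT116 as companion control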
# PMI act hi M6P – human PMI activators, high substrate, primary screen, biochemical, fluorescence intensity, near-saturating mannose 6-phosphate; coupled PMI enzyme assay, resazurin fluorescence, 20 min; stronger effect = higher value; 1 = untreated enzyme, 0 = substrate-free blank; activation factor at 20 µM; hit rate 0.34% among 190,000;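 active = activation factor of 2 or more at 20 µM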
# Target sequence (P34949 whole entry, looked up): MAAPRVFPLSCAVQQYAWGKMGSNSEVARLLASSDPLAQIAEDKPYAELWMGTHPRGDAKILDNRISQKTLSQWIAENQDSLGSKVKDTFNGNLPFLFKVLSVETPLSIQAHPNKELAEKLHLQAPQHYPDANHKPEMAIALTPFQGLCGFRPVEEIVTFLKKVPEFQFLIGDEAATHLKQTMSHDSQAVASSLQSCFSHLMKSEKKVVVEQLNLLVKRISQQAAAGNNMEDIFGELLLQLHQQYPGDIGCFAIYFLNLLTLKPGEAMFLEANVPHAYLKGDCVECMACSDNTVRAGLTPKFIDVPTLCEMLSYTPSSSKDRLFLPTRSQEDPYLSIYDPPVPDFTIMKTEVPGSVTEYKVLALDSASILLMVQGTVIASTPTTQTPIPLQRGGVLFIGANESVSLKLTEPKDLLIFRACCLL
#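 assay system = human phosphomannose isomerase with PGI, G6PDH, diaphorase coupling enzymes | quantity = 15 ng/mL PMI | incubation = enzyme reaction with compound 20 min at room temperature | medium = HEPES pH 7.4 buffer with MgCl2 and Tween-20 | compound dosing = one concentration, 20 µM, in 1% DMSO | measured by = Diaphorase-driven resazurin-to-resorufin fluorescence, excitation 544, emission 590 nm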
# Lmaj promast – Leishmania major promastigote growth inhibition, primary screen; Leishmania major promastigotes, resazurin fluorescence viability; inhibition, % at 10 µM; hit rate 9% among 200,000; in the data active = inhibition above about 50%;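 also: promastigotes grown with compound for 44 hours at 28 °C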
# PMI act – activators of human PMI, primary screen, biochemical, fluorescence intensity, near-Km mannose 6-phosphate; purified human PMI, coupled resazurin fluorescence, 20 min; stronger effect = higher value; 1 = vehicle control, 0 substrate-free wells; activation factor at 20 µM; hit rate 0.005% among 190,000; AID 1214, 2008;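 active = activation factor of 2 or more at 20 µM, relative to plate controls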
# Active calls of the source: *; x = no result shown. The list is not random: actives were taken first. Their share in the collection is about 9.6%.
SMILES,bCat KO growth,HCT116 PTEN-null,PMI act hi M6P,Lmaj promast,PMI act
COC(=O)[C@@H]1CC[C@H](C)[C@@H](c2ccc(C)cc2)N1C(=O)c1ccc(/C=N/O[C@@H](C)c2cn([C@H](CO)Cc3ccccc3)nn2)cc1,17,8,0.8,53*,0.8
CCN(CC)CCCNC(=O)c1ccc2c(Cl)c3c(nc2c1)CCCC3,x,x,1,83*,1
CCCn1c(=O)c(C(=O)Nc2nnc(CC)s2)c(O)c2ccccc21,x,x,1,x,1
O=S(=O)(NCCCN1CCOCC1)c1ccc2ccccc2c1,x,x,x,91*,x
CCn1c(=O)n(CC)c2cc(N)ccc21,x,x,0.2,-4,0.2
Cn1c(NNC(=O)c2cccc3ccccc23)cc(=O)n(C)c1=O,x,x,0.8,-5,1
C=CCNC(=O)c1ccccc1NC(=O)c1ccccc1SC,x,x,1,-1,1
CN1C(=O)CSc2ccc(NC(=O)NCCC3=CCCCC3)cc21,61,54,0.9,4,0.9
COc1cc(CNC2CCCC2)cc(Cl)c1OCc1ccccc1F,1.1*,1.1*,1,100*,1
O=C(O)C1=C[C@@H](C2CCCCC2)C[C@@H](OCCCCO)O1,x,x,1,-2,1
Cc1ccc(NC(=O)COc2ccccc2C(=O)Nc2ccccc2)cc1Cl,93,88,1,5,0.9
Cc1cc(Nc2cccc(F)c2)nc(NCc2ccccc2)n1,2.9*,1.4*,0.9,100*,0.8
CN1CCC(N(C)C(=O)COc2ccc(S(=O)(=O)N3CCOCC3)cc2)CC1,x,x,1,3,1.1
COc1ccc(/C=C(\C#N)c2n[nH]c(Cn3cncn3)n2)cc1,x,x,1,4,1
CC(SCc1ccccc1)C(=O)Nc1ccc2c(c1)OCO2 (stereo not drawn),91,82,1,3,1
O=C(NCCC1=CCCCC1)C(=O)NCC1OCCCN1S(=O)(=O)c1ccc(F)cc1 (stereo not drawn),x,x,1,96*,1
Cc1ccc(SCCNC(=O)c2ccc(C)c(S(=O)(=O)Nc3cccc(C)c3)c2)cc1,40,30,0.8,78*,0.8
COc1ccc(C(=O)NC(Nc2ccc(C)cc2)C(Cl)(Cl)Cl)cc1 (stereo not drawn),79,81,0.9,75*,0.9
CC1CN(C(=O)COC(=O)c2nn(-c3ccccc3)c(=O)c3ccccc23)CC(C)O1 (stereo not drawn),x,x,0.9,-5,1
O=C(Cc1nc(-c2ccc([N+](=O)[O-])cc2)cs1)Nc1ccccc1,84,86,1,19,0.9
CCc1cccc(C)c1NC(=O)C1CCN(C(=O)c2ccc([N+](=O)[O-])cc2)CC1,x,x,1,2,1
Cc1cc(OCCCCN2C(=O)NC(C)(C)C2=O)cc(C)c1Cl,75,89,0.9,4,1
Cc1ccc(N=C2C(=S)N(c3ccc(C)cc3)C(=N)N2/N=C/c2ccc(Cl)cc2)cc1,87,90,1,100*,1.1
Cc1ccc(OP(=O)(Nc2c(C)n(C)n(-c3ccccc3)c2=O)Oc2ccc(C)cc2)cc1,84,96,0.9,69*,1
CCOC(=O)c1c(NC(=O)CSc2ncnc3ccccc23)sc(C)c1C,87,95,1.1,77*,1.1
SMILES,bCat KO growth,HCT116 PTEN-null,PMI act hi M6P,Lmaj promast,PMI act
c1ccc(CC2CCN(Cc3nc(-c4ccccc4)no3)CC2)cc1,94,87,0.9,15,0.8
CCCNC(=O)COC(=O)CCC(=O)c1ccc(F)cc1,93,87,1.1,-4,1
COC(=O)C(CC(C)C)Oc1ccc2c(C)cc(=O)oc2c1 (stereo not drawn),96,97,0.9,85*,0.9
CCCN(Cc1ccccc1)C(=S)Nc1ccc(SC(F)F)cc1,x,x,1,53*,0.9
N#CC1=C2SCC(O)(c3ccccc3)N2C(=O)CC1c1ccccc1 (stereo not drawn),20,23,0.8,92*,1.1
CC1CC(C)CN(C(=O)C(NS(=O)(=O)c2ccc(Br)s2)c2ccccc2)C1 (stereo not drawn),70,64,0.9,81*,0.9
COc1cccc(OC)c1C(=O)Oc1ccc2c(c1)O/C(=C\c1ccncc1)C2=O,59,56,0.9,94*,1
CC(C)C(=O)NC(c1ccco1)c1c(O)ccc2ccccc12 (stereo not drawn),79,83,0.4,29,0.7
CCOC(=O)c1ccc(S(=O)(=O)N2CCN(C3CCCC3)CC2)cc1,x,x,x,90*,x
COc1cc2c(cc1OC)CN(c1nc(CN3CCOCC3)nc3sc4c(c13)CCCC4)CC2,30,3.1*,0.9,32,0.9
CCOC(=O)C1(CCOC)CCN(Cc2ccc(COC)o2)CC1,x,x,0.9,-3,1
COc1ccc(-n2c(-c3ccc(F)cc3)cnc2SCC(=O)NCc2ccco2)cc1,69,62,0.9,100*,0.8
COC(=O)CN(n1cnnc1)S(=O)(=O)c1ccccc1Cl,102,92,1,0,0.9
Cc1[nH]c2ccccc2c1/C=N/Nc1ccc([N+](=O)[O-])cc1S(=O)(=O)Nc1ccc(Cl)cc1,57,43,1.1,95*,1
CSc1cccc(NC(=O)CSc2ccc(Cl)cc2)c1,100,102,1,54*,0.9
COCCCNCCCOc1ccc(C(C)(C)c2ccccc2)cc1,78,89,1,99*,1
O=S(=O)(c1cccc2nsnc12)N1CCN(C/C=C/c2ccccc2)CC1,94,81,1,81*,1.1
Cc1ccc(Nc2c(-c3ccccc3)nc3cnccn23)cc1,x,x,1,19,1
Cc1cc(Cl)c(OCCCCNC(C)(C)C)c(Br)c1,65,64,1.1,98*,1.1
COc1cccc(/C=C/C(=O)c2cccc([N+](=O)[O-])c2)c1OC,x,x,0.7,100*,0.8
CCCNC(=S)Nc1ccc(Cl)cc1Cl,69,83,1,23,1
C=CCn1c(SCc2cccc3ccccc23)nnc1-c1cccnc1,84,90,0.9,50*,0.9
CC(=O)c1c(C)[nH]c(C(=O)OCc2ccc(F)cc2Cl)c1C,x,x,1,5,1.1
Cc1ccc(N=Nc2c(N)[nH]n3c(=O)cc(-c4ccccc4)nc23)cc1,7,13,0.9,94*,0.7
COc1ccc(OC)c2c(C)cc(N3CCCN(C)CC3)nc12,74,75,0.9,8,0.9
COc1ccc(OC)c(NC(=O)COC(=O)c2c3c(nc4ccccc24)CCCC3)c1,12,11,0.8,9,0.8
COc1ccccc1CNC(=O)C(NC(=O)c1ccc(C)cc1)C(C)C (stereo not drawn),x,x,1,9,1.1

# Compound activity: PubChem, several laboratories
